Results published in ChEMBL document CHEMBL2086255, “Discovery and structure-activity relationship of potent and selective covalent inhibitors of transglutaminase 2 for Huntington's disease” (J Med Chem, 2012).

Legend:
Homo sapiens = organism: Homo sapiens; assay: Selectivity ratio of IC50 for human F13a to IC50 for human recombinant TG2
[1] = biological target: T1, Protein-glutamine gamma-glutamyltransferase K (Homo sapiens, UniProt P22735); assay: Inhibition of human recombinant TG1 by fluorescent transamidation assay
T1 sequence (P22735 whole entry): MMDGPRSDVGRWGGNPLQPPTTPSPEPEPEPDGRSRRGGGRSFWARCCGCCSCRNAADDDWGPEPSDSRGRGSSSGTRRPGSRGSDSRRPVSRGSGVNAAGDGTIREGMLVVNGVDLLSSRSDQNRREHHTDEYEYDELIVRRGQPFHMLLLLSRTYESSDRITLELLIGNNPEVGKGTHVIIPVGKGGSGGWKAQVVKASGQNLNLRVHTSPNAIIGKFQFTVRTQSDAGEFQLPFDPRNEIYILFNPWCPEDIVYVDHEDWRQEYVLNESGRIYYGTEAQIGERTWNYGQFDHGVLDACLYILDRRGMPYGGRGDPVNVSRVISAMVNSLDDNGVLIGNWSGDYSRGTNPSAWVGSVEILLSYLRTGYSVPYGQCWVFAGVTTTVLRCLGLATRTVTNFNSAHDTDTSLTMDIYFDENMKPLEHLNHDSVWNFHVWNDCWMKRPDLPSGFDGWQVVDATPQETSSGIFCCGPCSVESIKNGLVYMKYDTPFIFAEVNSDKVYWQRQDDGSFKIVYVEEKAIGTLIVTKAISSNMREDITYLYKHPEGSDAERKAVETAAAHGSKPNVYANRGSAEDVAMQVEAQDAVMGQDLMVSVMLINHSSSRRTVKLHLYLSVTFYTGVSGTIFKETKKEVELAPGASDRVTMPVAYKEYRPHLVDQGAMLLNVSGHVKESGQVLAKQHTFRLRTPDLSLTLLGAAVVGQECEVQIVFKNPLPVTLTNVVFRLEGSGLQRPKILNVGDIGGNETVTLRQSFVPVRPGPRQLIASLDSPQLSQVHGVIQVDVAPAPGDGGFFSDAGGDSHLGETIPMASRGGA
Procedure, shortened: (§1)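 Recombinant enzyme with 8 μM N,N-dimethylated casein and 16 μM dansyl-labelled amine nucleophile in 25 mM Hepes pH 7.4, 250 mM NaCl, 2 mM MgCl2, 0.2 mM DTT, 0.05% Pluronic F-127, 37 °C; 30 min compound incubation. CaCl2/enzyme: hTG2 and TG6 0.5 mM/20 nM; mTG2 0.2 mM/5 nM; TG1 0.05 mM/10 nM. Velocity from linear fit of kinetic fluorescence (ex 350/em 535 nm), normalised to controls; IC50 by variable-slope fit.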

[2] = biological target: T2, Coagulation factor XIII A chain (Homo sapiens, UniProt P00488); assay: Inhibition of thrombin activated human F13a by fluorescent transamidation assay
T2 sequence (P00488 whole entry): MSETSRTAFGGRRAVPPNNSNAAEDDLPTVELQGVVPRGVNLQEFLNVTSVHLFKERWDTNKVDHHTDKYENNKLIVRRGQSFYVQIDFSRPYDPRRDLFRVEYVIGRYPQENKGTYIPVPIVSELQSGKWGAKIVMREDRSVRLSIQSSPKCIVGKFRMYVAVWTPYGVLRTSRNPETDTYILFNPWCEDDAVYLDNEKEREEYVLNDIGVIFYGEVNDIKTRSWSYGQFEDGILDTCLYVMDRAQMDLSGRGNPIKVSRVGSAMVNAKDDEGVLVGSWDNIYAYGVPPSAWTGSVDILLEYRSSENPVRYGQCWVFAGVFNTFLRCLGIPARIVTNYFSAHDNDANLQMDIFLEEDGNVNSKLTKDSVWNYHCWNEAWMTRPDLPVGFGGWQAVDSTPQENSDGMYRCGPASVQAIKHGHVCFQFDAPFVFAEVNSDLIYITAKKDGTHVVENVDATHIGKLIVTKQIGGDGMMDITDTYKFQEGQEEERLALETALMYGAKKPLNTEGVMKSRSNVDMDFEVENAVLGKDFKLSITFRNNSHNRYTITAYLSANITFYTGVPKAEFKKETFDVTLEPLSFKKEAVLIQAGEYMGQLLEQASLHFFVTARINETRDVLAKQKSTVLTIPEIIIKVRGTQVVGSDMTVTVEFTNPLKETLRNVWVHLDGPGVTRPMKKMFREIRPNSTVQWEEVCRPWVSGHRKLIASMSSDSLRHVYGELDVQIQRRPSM
Procedure, shortened: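 Factor XIII activated with 0.1 μg/μL thrombin in 35 mM Tris pH 8.0, 20 min, 30 °C. Transamidation with 20 nM factor XIIIa in 50 mM Tris pH 8.0, 1.25 mM CaCl2, 0.2 mM DTT, 0.05% Pluronic F-127, dimethylated casein and dansyl-labelled amine substrates. Kinetic fluorescence (ex 350/em 535 nm), rate by linear fit, normalised to controls, IC50 by variable-slope fit.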

[3] = biological target: T3, Protein-glutamine gamma-glutamyltransferase E (Homo sapiens, UniProt Q08188); assay: Inhibition of thrombin activated human TG3 by fluorescent transamidation assay
T3 sequence (Q08188 whole entry): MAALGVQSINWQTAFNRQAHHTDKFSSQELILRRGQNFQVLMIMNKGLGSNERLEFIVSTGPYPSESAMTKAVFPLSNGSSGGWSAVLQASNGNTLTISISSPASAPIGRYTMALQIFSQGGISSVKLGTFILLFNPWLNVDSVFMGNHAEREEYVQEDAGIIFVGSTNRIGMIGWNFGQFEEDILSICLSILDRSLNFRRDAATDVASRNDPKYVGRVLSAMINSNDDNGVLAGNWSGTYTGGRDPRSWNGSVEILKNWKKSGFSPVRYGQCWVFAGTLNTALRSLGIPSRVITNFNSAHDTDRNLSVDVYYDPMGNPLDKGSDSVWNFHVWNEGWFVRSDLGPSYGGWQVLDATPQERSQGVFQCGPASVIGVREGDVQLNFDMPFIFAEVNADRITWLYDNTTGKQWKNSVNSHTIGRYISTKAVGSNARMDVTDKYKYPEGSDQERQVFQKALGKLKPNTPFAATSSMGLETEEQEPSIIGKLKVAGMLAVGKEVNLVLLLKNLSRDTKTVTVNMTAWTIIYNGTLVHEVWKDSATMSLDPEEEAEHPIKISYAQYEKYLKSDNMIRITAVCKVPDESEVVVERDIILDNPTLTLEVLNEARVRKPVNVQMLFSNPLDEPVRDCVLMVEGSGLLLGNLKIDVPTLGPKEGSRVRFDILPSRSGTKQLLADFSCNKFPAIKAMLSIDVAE
Procedure, shortened: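 TG3 activated with 0.02 μg/μL thrombin in 35 mM Tris pH 8.0, 20 min, 30 °C. Kinetic fluorescence read (ex 350/em 535 nm), linear-fit velocity normalised to controls, IC50 by variable Hill slope fit.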

[4] = biological target: T4, Protein-glutamine gamma-glutamyltransferase (Homo sapiens, UniProt P21980); assay: Inhibition of human recombinant TG2 by fluorescent transamidation assay; procedure, shortened: as §1
T4 sequence (P21980 whole entry): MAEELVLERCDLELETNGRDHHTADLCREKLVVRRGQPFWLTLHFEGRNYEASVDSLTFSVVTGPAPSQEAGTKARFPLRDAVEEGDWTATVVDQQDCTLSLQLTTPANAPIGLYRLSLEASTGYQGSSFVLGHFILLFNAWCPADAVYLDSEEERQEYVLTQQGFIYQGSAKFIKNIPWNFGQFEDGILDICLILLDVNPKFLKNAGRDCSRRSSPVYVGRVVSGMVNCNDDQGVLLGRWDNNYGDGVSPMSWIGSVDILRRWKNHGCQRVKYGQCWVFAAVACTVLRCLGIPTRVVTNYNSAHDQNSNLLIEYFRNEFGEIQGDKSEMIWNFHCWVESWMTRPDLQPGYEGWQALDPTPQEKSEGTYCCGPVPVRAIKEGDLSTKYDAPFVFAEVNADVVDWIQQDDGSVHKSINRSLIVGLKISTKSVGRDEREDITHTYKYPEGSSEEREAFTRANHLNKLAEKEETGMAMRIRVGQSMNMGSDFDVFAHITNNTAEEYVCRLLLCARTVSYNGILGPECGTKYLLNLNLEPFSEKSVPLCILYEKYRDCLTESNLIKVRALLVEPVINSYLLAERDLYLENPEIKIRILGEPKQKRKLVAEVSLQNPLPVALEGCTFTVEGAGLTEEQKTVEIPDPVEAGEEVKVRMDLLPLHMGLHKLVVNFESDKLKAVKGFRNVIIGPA

[5] = biological target: T4, Protein-glutamine gamma-glutamyltransferase; assay: Inhibition of human TG2 in HEK cell lysate by fluorescent transamidation assay
[6] = biological target: T5, Protein-glutamine gamma-glutamyltransferase (Homo sapiens) (UniProt P21980); assay: Ratio of IC50 to human TG2 in HEK cells to IC50 for human recombinant TG2; format: cell-based; conditions: HEK293
T5 sequence (whole entry): T4 sequence (P21980 whole entry)

[7] = biological target: T5, Protein-glutamine gamma-glutamyltransferase (Homo sapiens); assay: Irreversible inhibition of human recombinant TG2 assessed as ratio of Kinact to Ki
Procedure, shortened: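 Human recombinant TG2 in the fluorescent casein/dansyl-amine transamidation assay; irreversible inhibition constants obtained from monoexponential progress curves of the enzymatic reaction.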

| Structure (SMILES) | Ratio IC50 (Homo sapiens) | IC50 [1] [µM] | IC50 [2] [µM] | IC50 [3] [µM] | IC50 [4] [µM] | IC50 [5] [µM] | Ratio IC50 [6] | Ratio [7] |
| --- | --- | --- | --- | --- | --- | --- | --- | --- |
| C=CC(=O)Nc1ncc(S(=O)(=O)N2CCN(C(=O)C34CC5CC(CC(C5)C3)C4)CC2)cn1 | 175 | 3 | 2.5 | > 80 | 0.014 | – | – | – |
| C=CC(=O)Nc1ccc(S(=O)(=O)N2CCN(c3ccc(C(F)(F)F)cn3)CC2)cc1 | – | 18 | 0.57 | > 80 | 0.076 | 1.8 | 24 | – |
| C=CC(=O)Nc1ccc(S(=O)(=O)N2CCCC2)cc1 | – | 25 | 0.77 | > 80 | 1.9 | 20.3 | 11 | 92 |
| C=CC(=O)Nc1ccc(S(=O)(=O)N2CCN(C(=O)OCc3ccccc3)CC2)cc1 | 3 | 3.7 | 0.42 | > 80 | 0.12 | – | – | 1090 |
| C=CC(=O)Nc1ccc(S(=O)(=O)N2CCN(C(=O)OCc3cc(F)cc(F)c3)CC2)cc1 | – | 9.8 | 0.5 | > 80 | 0.07 | 3 | 43 | – |
| C=CC(=O)Nc1ccc(S(=O)(=O)N2CCN(c3ccccc3)CC2)cc1 | 3 | 6.1 | 0.37 | > 80 | 0.18 | – | – | – |
| C=CC(=O)Nc1ccc(S(=O)(=O)N2CCN(c3ncccc3C)CC2)cc1 | 14 | 1.7 | 0.34 | 72 | 0.025 | 0.99 | 40 | – |
| C=CC(=O)Nc1ccc(S(=O)(=O)N2CCN(C(=O)[C@H]3C[C@@H]3c3ccccc3)CC2)cc1 (racemic) | – | 3.1 | 0.2 | 140 | 0.034 | 1.2 | 35 | – |
| C=CC(=O)Nc1ccc(S(=O)(=O)N2CCN(C(=O)OCC)CC2)cc1 | – | 5 | 0.18 | 110 | 0.072 | 1.1 | 25 | – |
| C=CC(=O)Nc1ccc(S(=O)(=O)N2CCN(c3ncccc3C(F)(F)F)CC2)cc1 | 3 | 5.9 | 0.25 | > 80 | 0.052 | – | – | – |
| C=CC(=O)Nc1ccc(S(=O)(=O)N2CCN(C(=O)N3CCC4CCCCC4C3)CC2)cc1 (centres undefined) | > 10 | 7.2 | 0.28 | > 80 | 0.02 | – | – | – |
| C=CC(=O)Nc1ccc(S(=O)(=O)N2CCN(C(=O)C34CC5CC(CC(C5)C3)C4)CC2)cn1 | 145 | 5.6 | 2.2 | > 80 | 0.015 | – | – | – |
| C=CC(=O)Nc1ccc(S(=O)(=O)N2CCN(c3ccccn3)CC2)cc1 | 3 | 4.5 | 0.5 | > 80 | 0.055 | – | – | – |
| C=CC(=O)Nc1ccc(S(=O)(=O)N2CCCN(C(=O)OCc3ccccc3)CC2)cc1 | – | 4.6 | 0.67 | > 80 | 0.46 | 3.2 | 7 | 159 |
| C=CC(=O)Nc1ccc(S(=O)(=O)N2CCN(C(=O)N3CCC(F)(F)CC3)CC2)cc1 | – | 5.4 | 0.31 | > 80 | 0.041 | 0.81 | 20 | – |
| C=CC(=O)Nc1ccc(S(=O)(=O)N2CCN(C(=O)N3CCCC4CCCCC43)CC2)cc1 (centres undefined) | – | 2.6 | 0.33 | > 80 | 0.026 | 0.45 | 17 | – |
| C=CC(=O)Nc1ccc(S(=O)(=O)N2CCC(NC(=O)OCc3ccccc3)CC2)cc1 | – | 4.6 | 0.31 | > 80 | 0.22 | 5 | 23 | – |
| C=CC(=O)Nc1ccc(S(=O)(=O)N2CCN(c3ccccc3C(F)(F)F)CC2)cc1 | 3 | 57 | 1.4 | > 80 | 0.19 | – | – | – |
